Where “and” joins values, the source holds several entries; their conditions need not be identical. Equal entries are not always repeated.
Assays:
[1] = Kinetic solubility of compound
[2] = Permeability of the compound at pH 7.4 incubated for 30 mins by UV plate reader based PAMPA assay; details: for permeability: pampa, pH 7.4, 0.5 h; for Papp at 0.5 h: PAMPA, pH 7.4
[3] = Microsomal stability in CD1 mouse liver microsomes assessed as half life measured upto 60 mins in presence of NADPH by LC-MS analysis; details: for half-life at 1 h: CD1, mouse, liver microsomes; for t1/2: mouse, microsomes, 1 h
PC-3M = test: Anticancer activity in human PC-3M cells expressing PTB/GFP fusion protein assessed as perinucleolar compartment disassembly and measured after 24 hrs by Hoechst 33342 staining based microscopic method; assay type: functional, cell-based
Outline: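 Imaged by high-content microscopy. Nuclei with PNC spots ≥3 and >0 scored positive. PNC prevalence % = PNC-positive nuclei/total nuclei ×100, normalized to DMSO (0% activity) and 0% PNC (−100%). IC50 from concentration-response.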

SMILES	solubility kinetic [1]	permeability [2]	half-life at 1 h [3] [min]	IC50 (PC-3M; read-out: pIC50 (converted)) [µM]	Papp at 0.5 h [2] [×10⁻⁶ cm/s]	IC50 (PC-3M; read-out: IC50) [µM]	t1/2 [3] [min]
N=c1c2c(-c3ccccc3)c(-c3ccccc3)n(CCc3ccccc3)c2ncn1[C@H]1CC[C@H](O)CC1	> 132 µM and > 65 µg/mL	> 1000 10^-6 cm/s	120	0.339	–	–	–
N=c1c2c(-c3ccccc3)c(-c3ccccc3)n(CCc3ccccc3)c2ncn1CCCCO	–	–	6.6	4.47	> 1000	4.47	–
N=c1c2c(-c3ccccc3)c(-c3ccccc3)n(Cc3ccccc3)c2ncn1CC1CCOCC1	–	> 1000 10^-6 cm/s	–	10.7	–	–	7.1
COc1ccc(-c2c(-c3ccc(OC)cc3)n(Cc3ccccc3)c3ncn([C@@H]4CCCC[C@H]4O)c(=N)c23)cc1 (mixture of isomers)	–	> 1000 10^-6 cm/s	–	–	–	> 20	29.2
N=c1c2c(-c3ccccc3)c(-c3ccccc3)n(CCc3ccccc3)c2ncn1C1CCOCC1	–	> 1000 10^-6 cm/s	–	10	–	0.96	14.5
N=c1c2c(-c3ccccc3)c(-c3ccccc3)n(Cc3ccccc3)c2ncn1CCO	–	> 1000 10^-6 cm/s	–	0.832	–	–	25.1
N=c1c2c(-c3ccccc3)c(-c3ccccc3)n(Cc3ccc(OC(F)(F)F)cc3)c2ncn1[C@H]1CC[C@@H](O)CC1	–	1246.89 10^-6 cm/s	120	3.39	–	–	–
Cc1c(C)n(Cc2ccccc2)c2ncn([C@H]3CC[C@H](O)CC3)c(=N)c12	–	< 1 10^-6 cm/s	120	–	–	> 20	–
N=c1c2c(-c3ccccc3)c(-c3ccccc3)n(CCc3ccccc3)c2ncn1CCO	–	> 1000 10^-6 cm/s	–	1.32	–	–	32.6
N#Cc1c(-c2ccccc2)c(-c2ccccc2)n(Cc2ccccc2)c1/N=C/N[C@H]1CC[C@H](O)CC1	–	327.5 10^-6 cm/s	–	–	–	> 20	11.2
CN(C)CCn1cnc2c(c(-c3ccccc3)c(-c3ccccc3)n2Cc2ccccc2)c1=N	–	1358 10^-6 cm/s	–	2.95	–	–	14.3
N=c1c2c(-c3ccccc3)cn(Cc3ccccc3)c2ncn1Cc1ccco1	–	1737 10^-6 cm/s	–	–	–	> 20	3
N=c1c2c(-c3ccccc3)c(-c3ccccc3)n(Cc3ccccc3)c2ncn1[C@H](CO)Cc1ccccc1	–	< 1 10^-6 cm/s	–	–	–	> 20	5.5
N=c1c2c(-c3ccccc3)cn(Cc3ccccc3)c2ncn1CCO	–	1270.9 10^-6 cm/s	–	–	–	> 20	9.2
N=c1c2c(-c3ccccc3)c(-c3ccccc3)n(CC3CC3)c2ncn1CCCO	–	> 1000 10^-6 cm/s	–	–	–	6.31	25.4
N=c1c2c(-c3ccccc3)c(-c3ccccc3)n(CCc3ccccc3)c2ncn1CC1CCOC1 (stereo not drawn)	–	> 1000 10^-6 cm/s	–	10.7	–	–	6.9
N=c1c2c(-c3ccccc3)c(-c3ccccc3)n(Cc3ccccc3)c2ncn1CC1CCOC1 (stereo not drawn)	–	> 1000 10^-6 cm/s	–	10.7	–	–	5.3
N=c1c2c(-c3ccccc3)c(-c3ccccc3)n(Cc3ccc(S(N)(=O)=O)cc3)c2ncn1C1CCOCC1	–	–	–	1.17	> 1000	–	70
N=c1c2c(-c3ccccc3)c(-c3ccccc3)n(Cc3ccccc3)c2ncn1C[C@@H]1CCCC[C@H]1CO (relative stereo)	–	> 1000 10^-6 cm/s	–	0.933	–	–	17.4
C[C@H]([C@@H](O)c1ccccc1)n1cnc2c(c(-c3ccccc3)c(-c3ccccc3)n2Cc2ccccc2)c1=N	–	606 10^-6 cm/s	–	–	–	> 20	6.4
N=c1c2c3c(n(CCc4ccccc4)c2ncn1CCCO)CCCC3	–	–	4.5	–	883	> 20	–
COc1ccc(-c2c(-c3ccc(OC)cc3)n(Cc3ccccc3)c3ncn(CC4CCOC4)c(=N)c23)cc1 (stereo not drawn)	–	> 1000 10^-6 cm/s	–	–	–	> 20	16.5
COc1ccc(-c2c(-c3ccc(OC)cc3)n(Cc3ccccc3)c3ncn(C4CCOCC4)c(=N)c23)cc1	–	> 1000 10^-6 cm/s	–	–	–	> 20	58.7
COc1ccc(Cn2c(-c3ccccc3)c(-c3ccccc3)c3c(=N)n(CC4CCOCC4)cnc32)cc1	–	1266.09 10^-6 cm/s	–	9.33	–	–	13
N=c1c2c(-c3ccccc3)c(-c3ccccc3)n(Cc3ccccc3)c2ncn1CC1CCCO1 (stereo not drawn)	–	> 1000 10^-6 cm/s	–	9.33	–	–	6.5

SMILES	solubility kinetic [1]	permeability [2]	half-life at 1 h [3] [min]	IC50 (PC-3M; read-out: pIC50 (converted)) [µM]	Papp at 0.5 h [2] [×10⁻⁶ cm/s]	IC50 (PC-3M; read-out: IC50) [µM]	t1/2 [3] [min]
COc1ccc(CCn2cnc3c(c(-c4ccccc4)cn3Cc3ccccc3)c2=N)cc1OC	–	> 1000 10^-6 cm/s	–	–	–	> 20	2.9
N=c1c2c(-c3ccccc3)c(-c3ccccc3)n(Cc3ccccc3)c2ncn1C1CCC(=O)CC1	75 µM and 36 µg/mL	> 1000 10^-6 cm/s	–	0.302	–	–	38.2
COCCn1cnc2c(c(-c3ccccc3)c(-c3ccccc3)n2Cc2ccccc2)c1=N	–	> 1000 10^-6 cm/s	–	9.33	–	–	9.5
N=c1c2c(-c3ccccc3)c(-c3ccccc3)n(Cc3ccccc3)c2ncn1C1CCOCC1	18 µM and 8.3 µg/mL	> 1000 10^-6 cm/s	–	0.316	–	0.32	29.6
N=c1c2c(-c3ccccc3)c(-c3ccccc3)n(Cc3ccccc3)c2ncn1[C@H]1CC[C@@H](O)CC1	–	> 1000 10^-6 cm/s	–	0.832	–	–	52.3
N=c1c2c(-c3ccccc3)c(-c3ccccc3)n(Cc3ccccc3)c2ncn1[C@@H]1CCCC[C@H]1O (relative stereo)	–	> 1000 10^-6 cm/s	–	0.501	–	–	28.8
N=c1c2c(-c3ccccc3)c(-c3ccccc3)n(Cc3ccccc3)c2ncn1CCCCCO	–	> 1000 10^-6 cm/s	–	3.16	–	–	9
N=c1c2c(-c3ccccc3)c(-c3ccccc3)n(Cc3ccccc3)c2ncn1CCCCO	–	> 1000 10^-6 cm/s	–	4.27	–	–	7.7
N=c1c2c(-c3ccccc3)c(-c3ccccc3)n(Cc3ccccc3)c2ncn1CCNc1ccncc1	–	445.1 10^-6 cm/s	–	6.61	–	–	29.9
N=c1c2c(-c3ccccc3)c(-c3ccccc3)n(CCc3ccccc3)c2ncn1CC1CCOCC1	–	1229.2 10^-6 cm/s	–	–	–	10	7.3
COc1ccc(-c2c(-c3ccc(OC)cc3)n(Cc3ccccc3)c3ncn(CCO)c(=N)c23)cc1	–	> 1000 10^-6 cm/s	–	–	–	> 20	73.2
Cc1c(C)n(Cc2ccccc2)c2ncn(CCCO)c(=N)c12	–	609.3 10^-6 cm/s	120	–	–	> 20	–
N#Cc1c(-c2ccccc2)c(-c2ccccc2)n(Cc2ccccc2)c1N	–	62 10^-6 cm/s	–	–	–	> 20	13.3
N=c1c2c(-c3ccccc3)c(-c3ccccc3)n(CCc3ccccc3)c2ncn1CC1CCCO1 (stereo not drawn)	–	> 1000 10^-6 cm/s	–	7.94	–	–	8.4
Cc1c(C)n(Cc2ccccc2)c2ncn(C3CCOCC3)c(=N)c12	–	1683.3 10^-6 cm/s	–	–	–	> 20	26.9
N=c1c2c(-c3ccccc3)c(-c3ccccc3)n(Cc3ccc(OC(F)(F)F)cc3)c2ncn1C1CCOCC1	–	> 1000 10^-6 cm/s	–	0.955	–	–	72
N=c1c2c(-c3ccccc3)c(-c3ccccc3)n(Cc3ccccc3)c2ncn1C[C@@H]1CCCC[C@H]1O (relative stereo)	–	> 1000 10^-6 cm/s	–	2	–	–	2.4
N=c1c2c(-c3ccccc3)c(-c3ccccc3)n(CC3CC3)c2ncn1C1CCOCC1	–	> 1000 10^-6 cm/s	–	0.832	–	–	68
COc1ccc(Cn2c(-c3ccccc3)c(-c3ccccc3)c3c(=N)n([C@H]4CC[C@H](O)CC4)cnc32)cc1	–	> 1000 10^-6 cm/s	120	0.158	–	–	–
COc1ccc(Cn2c(-c3ccccc3)c(-c3ccccc3)c3c(=N)n(CC4CCCO4)cnc32)cc1 (stereo not drawn)	–	> 1000 10^-6 cm/s	–	8.51	–	–	9.4
CN(C)CCCn1cnc2c(c(-c3ccccc3)c(-c3ccccc3)n2Cc2ccccc2)c1=N	–	–	120	12.6	320	12.6	–
COc1ccc(Cn2c(-c3ccccc3)c(-c3ccccc3)c3c(=N)n(CCCO)cnc32)cc1	–	> 1000 10^-6 cm/s	–	2.14	–	–	19.9
CN(C)CCCn1cnc2c(c(-c3ccccc3)c(-c3ccccc3)n2CCc2ccccc2)c1=N	–	294.4 10^-6 cm/s	–	–	–	12.6	77.9
COc1ccc(Cn2c(-c3ccccc3)c(-c3ccccc3)c3c(=N)n(CCO)cnc32)cc1	–	–	31.1	2.82	> 1000	2.83	–
N=c1c2c3c(n(CCc4ccccc4)c2ncn1[C@H]1CC[C@H](O)CC1)CCCC3	–	204.6 10^-6 cm/s	–	–	–	> 20	86.5
